Measurements as given in ChEMBL document CHEMBL1153337, “Small molecule antagonists of the gonadotropin-releasing hormone (GnRH) receptor: structure-activity relationships of small heterocyclic groups appended to the 2-phenyl-4-piperazinyl-benzimidazole template” (Bioorg Med Chem Lett, 2009).

Tests used:
CYP2D6 = CYP2D6 (Homo sapiens, UniProt P10635); assay: Inhibition of CYP2D6 at 3 uM; format: ADME
[1] = target: T1, Gonadotropin-releasing hormone receptor (Rattus norvegicus, UniProt P30969); assay: Displacement of [125I]-(D-Trp6)-GnRH from rat GnRH receptor
T1 sequence (P30969 whole entry): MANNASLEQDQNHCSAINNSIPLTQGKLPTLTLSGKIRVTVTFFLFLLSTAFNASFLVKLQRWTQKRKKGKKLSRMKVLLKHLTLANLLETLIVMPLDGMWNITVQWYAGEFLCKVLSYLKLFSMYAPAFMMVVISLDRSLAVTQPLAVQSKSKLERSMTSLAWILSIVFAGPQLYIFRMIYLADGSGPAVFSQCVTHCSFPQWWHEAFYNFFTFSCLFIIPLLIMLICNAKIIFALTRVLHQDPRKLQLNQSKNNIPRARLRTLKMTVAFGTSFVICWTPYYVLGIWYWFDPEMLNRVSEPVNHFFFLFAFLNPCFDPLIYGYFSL
How it was run: (§1)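 Competition binding at overexpressed human or rat GnRH receptors against 125I-(D-Trp6)-GnRH; IC50 averaged from two independent experiments run in triplicate.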

[2] = Clearance in orchidectomized Sprague-Dawley rat at 1 mg/kg, iv after 1 day; format: ADME, organism-based; design: dose 1 mg/kg, route intravenous; conditions: male, in vivo
How it was run: (§2)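 Orchidectomized SD rats, single iv dose of 1 mg/kg in 20% DMSO/PEG 200; one-day PK study.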

Rattus norvegicus [3] = assay: Change in serum leutinizing hormone level in orchidectomized rat at 30 mg/kg, po after 4 hrs relative to control; format: functional
How it was run: (§3)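 Orchidectomized rats (stable elevated LH after testosterone feedback removal), oral gavage 30 mg/kg in PEG 400 vs vehicle cohort, n = 6 per group; serum LH sampled over 24 h, relative LH with t = 0 set to 100; change = treated minus vehicle average.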

Rattus norvegicus [4] = assay: Change in serum leutinizing hormone level in orchidectomized rat at 30 mg/kg, po after 2 hrs relative to control; format: functional; how it was run: as §3
[5] = Solubility at pH 7.4; format: physicochemical; conditions: buffer
Rattus norvegicus [6] = assay: Change in serum leutinizing hormone level in orchidectomized rat at 30 mg/kg, po after 0.5 hrs relative to control; format: functional; how it was run: as §3
[7] = AUC (0 to alpha) in orchidectomized Sprague-Dawley rat at 30 mg/kg, po after 1 day; format: ADME, organism-based; design: dose 30 mg/kg, route oral; conditions: male, plasma
How it was run: (§4)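 Orchidectomized SD rats, single oral dose of 30 mg/kg in PEG 400; iv arm 1 mg/kg in 20% DMSO/PEG 200 for bioavailability; one-day PK study.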

[8] = Metabolic stability in rat liver microsomes assessed as half life; format: ADME, Microsome
CYP2C9 = CYP2C9 (Homo sapiens, UniProt P11712); assay: Inhibition of CYP2C9 at 3 uM; format: ADME
CYP2C9, sequence (P11712 whole entry): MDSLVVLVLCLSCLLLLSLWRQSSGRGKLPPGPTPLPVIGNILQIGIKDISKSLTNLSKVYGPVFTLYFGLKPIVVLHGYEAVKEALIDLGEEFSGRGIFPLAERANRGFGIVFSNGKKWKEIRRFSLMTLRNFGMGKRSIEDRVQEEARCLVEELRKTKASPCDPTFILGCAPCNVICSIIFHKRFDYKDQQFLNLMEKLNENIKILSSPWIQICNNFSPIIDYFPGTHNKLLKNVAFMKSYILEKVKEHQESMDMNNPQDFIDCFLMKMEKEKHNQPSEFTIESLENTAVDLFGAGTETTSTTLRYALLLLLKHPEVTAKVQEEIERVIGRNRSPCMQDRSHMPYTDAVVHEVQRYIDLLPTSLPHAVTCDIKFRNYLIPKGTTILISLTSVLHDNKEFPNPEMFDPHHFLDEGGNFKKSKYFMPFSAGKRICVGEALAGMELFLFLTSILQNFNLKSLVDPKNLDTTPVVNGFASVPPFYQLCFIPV

[9] = Half life in orchidectomized Sprague-Dawley rat at 30 mg/kg, po after 1 day; format: ADME, organism-based; design: dose 30 mg/kg, route oral; conditions: male, in vivo; how it was run: as §4
CYP3A4 = CYP3A4 (Homo sapiens, UniProt P08684); assay: Inhibition of CYP3A4 at 3 uM; format: ADME
CYP3A4, sequence (P08684 whole entry): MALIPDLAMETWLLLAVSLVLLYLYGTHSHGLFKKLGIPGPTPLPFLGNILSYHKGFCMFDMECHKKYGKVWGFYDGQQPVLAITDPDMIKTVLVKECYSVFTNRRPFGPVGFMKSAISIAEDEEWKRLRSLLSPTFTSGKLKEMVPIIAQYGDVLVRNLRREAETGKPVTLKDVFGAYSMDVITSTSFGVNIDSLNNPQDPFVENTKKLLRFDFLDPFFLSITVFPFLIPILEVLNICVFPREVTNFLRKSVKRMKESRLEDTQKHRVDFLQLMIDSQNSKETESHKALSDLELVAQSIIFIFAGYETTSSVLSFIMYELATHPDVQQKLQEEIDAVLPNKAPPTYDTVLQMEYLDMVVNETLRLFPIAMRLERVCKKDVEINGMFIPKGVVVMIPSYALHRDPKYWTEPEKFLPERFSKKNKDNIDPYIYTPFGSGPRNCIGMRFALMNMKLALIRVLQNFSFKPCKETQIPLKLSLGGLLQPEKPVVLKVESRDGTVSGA

[10] = Half life in orchidectomized Sprague-Dawley rat at 1 mg/kg, iv after 1 day; format: ADME, organism-based; design: dose 1 mg/kg, route intravenous; conditions: male, in vivo; how it was run: as §2
[11] = target: T2, Gonadotropin-releasing hormone receptor (Homo sapiens, UniProt P30968); assay: Antagonist activity at human recombinant GnRH receptor expressed in HEK293 cells assessed as reduction in (D-Trp6)-GnRH-stimulated IP production by whole cell assay; format: functional, cell-based
T2 sequence (P30968 whole entry): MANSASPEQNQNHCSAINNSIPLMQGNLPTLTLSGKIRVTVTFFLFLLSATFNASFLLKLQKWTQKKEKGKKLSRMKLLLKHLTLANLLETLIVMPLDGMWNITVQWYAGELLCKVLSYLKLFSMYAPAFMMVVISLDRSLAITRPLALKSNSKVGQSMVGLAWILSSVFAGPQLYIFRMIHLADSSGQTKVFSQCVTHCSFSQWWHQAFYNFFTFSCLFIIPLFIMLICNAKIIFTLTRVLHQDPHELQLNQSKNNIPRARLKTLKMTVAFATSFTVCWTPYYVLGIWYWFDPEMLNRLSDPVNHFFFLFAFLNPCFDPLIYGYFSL
How it was run: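 Whole-cell assay, cells stimulated with (D-Trp6)-GnRH; compound-driven reduction of inositol phosphate read as IC50.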

Rattus norvegicus [12] = assay: Change in serum leutinizing hormone level in orchidectomized rat at 30 mg/kg, po after 1 hr relative to control; format: functional; how it was run: as §3
[13] = Reduction in leutinizing hormone release in (D-Trp6)-GnRH-stimulated rat primary pituitary cells by RIA; format: functional, cell-based; conditions: Pituitary gland cell
How it was run: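 Primary rat pituitary cells stimulated with (D-Trp6)-GnRH; compound-driven reduction of LH release read as IC50.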

[14] = Volume of distribution at steady state in orchidectomized Sprague-Dawley rat at 1 mg/kg, iv after 1 day; format: ADME, organism-based; design: dose 1 mg/kg, route intravenous; conditions: male, in vivo, read-out: Vdss; how it was run: as §2
Rattus norvegicus [15] = assay: Change in serum leutinizing hormone level in orchidectomized rat at 30 mg/kg, po after 6 hrs relative to control; format: functional; how it was run: as §3
[16] = Oral bioavailability in orchidectomized Sprague-Dawley rat at 30 mg/kg after 1 day; format: ADME, organism-based; conditions: male, in vivo; how it was run: as §4
[17] = target: T2, Gonadotropin-releasing hormone receptor; assay: Displacement of [125I]-(D-Trp6)-GnRH from human GnRH receptor; how it was run: as §1
Rattus norvegicus [18] = assay: Change in serum leutinizing hormone level in orchidectomized rat at 30 mg/kg, po after 24 hrs relative to control; format: functional; how it was run: as §3

CYP2D6, sequence (P10635 whole entry): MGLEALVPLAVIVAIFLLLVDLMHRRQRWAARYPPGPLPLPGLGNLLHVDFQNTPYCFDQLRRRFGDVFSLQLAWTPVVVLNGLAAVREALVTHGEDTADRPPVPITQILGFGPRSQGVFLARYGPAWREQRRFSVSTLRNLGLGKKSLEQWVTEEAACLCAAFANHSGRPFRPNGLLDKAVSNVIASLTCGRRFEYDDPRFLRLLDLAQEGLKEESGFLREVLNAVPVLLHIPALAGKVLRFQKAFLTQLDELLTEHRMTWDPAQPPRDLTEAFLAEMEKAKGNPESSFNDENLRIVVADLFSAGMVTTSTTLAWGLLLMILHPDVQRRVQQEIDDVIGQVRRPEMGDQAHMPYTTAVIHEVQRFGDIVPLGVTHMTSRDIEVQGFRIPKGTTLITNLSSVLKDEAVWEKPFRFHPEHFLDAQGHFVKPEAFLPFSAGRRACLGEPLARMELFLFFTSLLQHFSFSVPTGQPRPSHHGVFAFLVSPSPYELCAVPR

## CCn1cnc(CN2CCN(c3cccc4[nH]c(-c5ccc(C(C)(C)C)cc5)nc34)CC2)c1C
CYP2D6
  inhibition at 3 µM: 14%
[1]
  IC50: 0.024 µM
[2]
  clearance: 134 mL/min/kg
Rattus norvegicus [3]
  Activity: 14.5
Rattus norvegicus [4]
  Activity: -52.8
[5]
  solubility: > 100 µg/mL
Rattus norvegicus [6]
  Activity: -0.2
[7]
  AUC at 24 h: 3440 ng·h/mL
[8]
  half-life: 21 min
CYP2C9
  inhibition at 3 µM: 27%
[9]
  half-life: 222 min
CYP3A4
  inhibition at 3 µM: 73%
[10]
  half-life: 18 min
[11]
  IC50: 0.014 µM
Rattus norvegicus [12]
  Activity: -18
[13]
  IC50: 0.2 µM
[14]
  Vd: 2.7 L/kg
Rattus norvegicus [15]
  Activity: -32.3
[16]
  bioavailability: 93%
[17]
  IC50: 0.007 µM
Rattus norvegicus [18]
  Activity: -3.5
